Test results from ChEMBL document CHEMBL3856268 (J Med Chem, 2016).
Calls of active or inactive are those of the source. No cut-off for these calls is given here.

Tests used:
[1] = target: T1, NAD-dependent protein deacetylase sirtuin-1 (Homo sapiens) (UniProt Q96EB6); experiment: Activation of 25 nM N-terminal His6-tagged recombinant human SIRT1 expressed in Escherichia coli at 100 uM using RHKK(Ac)W-NH2 as substrate after 1 hr in presence of 0.01% TX-100 by UV detection-based HPLC method relative to control
T1 sequence (whole entry): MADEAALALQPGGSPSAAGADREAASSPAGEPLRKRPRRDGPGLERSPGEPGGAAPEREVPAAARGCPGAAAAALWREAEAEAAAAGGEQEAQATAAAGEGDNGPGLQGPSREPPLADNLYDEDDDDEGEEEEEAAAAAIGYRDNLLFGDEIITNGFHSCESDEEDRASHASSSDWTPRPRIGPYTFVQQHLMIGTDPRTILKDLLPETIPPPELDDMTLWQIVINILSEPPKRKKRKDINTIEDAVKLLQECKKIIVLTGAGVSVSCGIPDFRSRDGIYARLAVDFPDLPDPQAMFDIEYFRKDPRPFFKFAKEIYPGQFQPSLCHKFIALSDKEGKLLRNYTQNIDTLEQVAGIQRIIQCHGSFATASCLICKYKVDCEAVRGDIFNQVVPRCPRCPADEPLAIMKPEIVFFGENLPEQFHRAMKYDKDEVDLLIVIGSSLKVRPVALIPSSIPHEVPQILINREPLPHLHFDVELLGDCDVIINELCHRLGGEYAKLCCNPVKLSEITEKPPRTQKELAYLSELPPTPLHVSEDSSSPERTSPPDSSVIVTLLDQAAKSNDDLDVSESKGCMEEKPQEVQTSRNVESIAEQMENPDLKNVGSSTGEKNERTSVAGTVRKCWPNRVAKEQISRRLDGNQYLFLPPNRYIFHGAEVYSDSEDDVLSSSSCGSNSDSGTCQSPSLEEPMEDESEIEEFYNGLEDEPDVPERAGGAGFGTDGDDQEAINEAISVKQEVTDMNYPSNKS
Summary of the method: (§1)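 SIRT1 (Sigma stock ~6 μM, 10% glycerol, no BSA) freshly diluted in 50 mM Tris-HCl/Tris pH 8.0. Mixture: 200 μM NAD+, 100 μM RHKK(Ac)W-NH2, 1% DMSO, optional additive (Triton X-100 0.01% v:v; BSA 1 mg/mL). Reaction started by enzyme without preincubation, run at 37 °C with conversion kept at 1–10% (30 min at 50 nM, 1 h at 25 nM, 5–10 min at 250 nM). Read-out: C18 HPLC, UV 220 nm, percent conversion from peak areas.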

[2] = target: T1, NAD-dependent protein deacetylase sirtuin-1 (Homo sapiens); experiment: Inhibition of 50 nM N-terminal His6-tagged recombinant human SIRT1 expressed in Escherichia coli at 100 uM using RHKK(Ac)W-NH2 as substrate after 30 mins by UV detection-based HPLC method; summary of the method: as §1
[3] = target: T1, NAD-dependent protein deacetylase sirtuin-1 (Homo sapiens); experiment: Activation of 50 nM N-terminal His6-tagged recombinant human SIRT1 expressed in Escherichia coli at 100 uM using RHKK(Ac)W-NH2 as substrate after 30 mins in presence of 0.01% TX-100 by UV detection-based HPLC method relative to control; summary of the method: as §1
[4] = target: T1, NAD-dependent protein deacetylase sirtuin-1 (Homo sapiens); details: 1 uM
[5] = target: T1, NAD-dependent protein deacetylase sirtuin-1 (Homo sapiens); details: 1 uM; remark: listed apart in the source
[6] = target: T1, NAD-dependent protein deacetylase sirtuin-1 (Homo sapiens); details: 1 uM; remark: listed apart in the source
[7] = target: T2, NAD-dependent protein deacetylase sirtuin-1 (Homo sapiens, UniProt Q96EB6); experiment: Inhibition of human recombinant GST-fused SIRT1 expressed in Escherichia coli DH5-alpha using [3H]acetic acid labeled MPSDKTIGG as substrate after overnight incubation by liquid scintillation counting method
T2 sequence (Q96EB6 whole entry): T1 sequence (whole entry)

[8] = target: T3, NAD-dependent protein deacetylase sirtuin-2 (Homo sapiens, UniProt Q8IXJ6); experiment: Inhibition of human recombinant GST-fused SIRT2 expressed in Escherichia coli DH5-alpha using [3H]acetic acid labeled MPSDKTIGG as substrate after overnight incubation by liquid scintillation counting method
T3 sequence (Q8IXJ6 whole entry): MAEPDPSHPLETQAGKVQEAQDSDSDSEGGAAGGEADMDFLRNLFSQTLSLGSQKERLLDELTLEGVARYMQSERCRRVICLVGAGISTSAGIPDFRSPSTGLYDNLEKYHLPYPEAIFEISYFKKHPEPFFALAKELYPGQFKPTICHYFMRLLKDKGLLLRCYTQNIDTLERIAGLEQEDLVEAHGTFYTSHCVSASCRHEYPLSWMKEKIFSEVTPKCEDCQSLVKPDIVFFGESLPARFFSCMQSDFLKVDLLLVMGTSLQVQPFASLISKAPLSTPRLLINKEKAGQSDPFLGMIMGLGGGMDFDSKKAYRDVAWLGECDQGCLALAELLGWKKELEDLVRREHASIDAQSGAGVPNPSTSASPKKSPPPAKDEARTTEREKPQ

[9] = target: T1, NAD-dependent protein deacetylase sirtuin-1 (Homo sapiens); experiment: Inhibition of 8 nM N-terminal His6-tagged recombinant human SIRT1 expressed in Escherichia coli assessed as remaining activity at 100 uM using RHKK(Ac)W-NH2 as substrate by UV detection-based HPLC method relative to control
Summary of the method: (§2)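 Same SIRT1 HPLC deacetylation assay: 50 mM Tris-HCl/Tris pH 8.0, 200 μM NAD+, 100 μM RHKK(Ac)W-NH2, 1% DMSO. Started by enzyme addition, 37 °C. Deacetylated product separated by C18 HPLC, detected at 220 nm, and conversion computed from peak areas.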

[10] = Drug aggregation in deuterated phosphate buffer assessed as diffusion coefficient at 100 uM in presence of 0.01% TX-100 by DOSY NMR method; assay type: physicochemical
Summary of the method: (§3)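 DOSY at 600 MHz in deuterated phosphate buffer (50 mM, pH 8.0), using stimulated echo with bipolar gradient pulses and spoil gradients. 32 F1 increments of 32 scans, relaxation delay 1 s, acquisition 0.68 s, Δ 50 ms, δ 2.2 ms, 8192 points, 6009 Hz width. Diffusion coefficients taken from residual resonances of the compound.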

[11] = target: T1, NAD-dependent protein deacetylase sirtuin-1 (Homo sapiens); experiment: Activation of 25 nM N-terminal His6-tagged recombinant human SIRT1 expressed in Escherichia coli at 100 uM using RHKK(Ac)W-NH2 as substrate after 1 hr in presence of 0.01% TX-100 by UV detection-based HPLC method
[12] = Drug aggregation in deuterated phosphate buffer assessed as diffusion coefficient at 100 uM by DOSY NMR method; assay type: physicochemical; summary of the method: as §3
[13] = target: T1, NAD-dependent protein deacetylase sirtuin-1 (Homo sapiens); experiment: Activation of 25 nM N-terminal His6-tagged recombinant human SIRT1 expressed in Escherichia coli at 100 uM using RHKK(Ac)W-NH2 as substrate after 1 hr in presence of 0.01% Tween 20 by UV detection-based HPLC method; summary of the method: as §2
[14] = Drug aggregation in deuterated phosphate buffer assessed as diffusion coefficient at 100 uM in presence of 0.001% TX-100 by DOSY NMR method; assay type: physicochemical; summary of the method: as §3
[15] = Drug aggregation in deuterated phosphate buffer assessed as diffusion coefficient at 1 mM by DOSY NMR method; assay type: physicochemical; details: 1000 µM; summary of the method: as §3
[16] = target: T1, NAD-dependent protein deacetylase sirtuin-1 (Homo sapiens); experiment: Activation of 50 nM N-terminal His6-tagged recombinant human SIRT1 expressed in Escherichia coli at low micromolar concentration using RHKK(Ac)W-NH2 as substrate after 30 mins in presence of 0.01% TX-100 by UV detection-based HPLC method relative to control; summary of the method: as §1
[17] = target: T1, NAD-dependent protein deacetylase sirtuin-1 (Homo sapiens); experiment: Binding affinity to 25 to 100 nM N-terminal His6-tagged recombinant human SIRT1 expressed in Escherichia coli at 100 uM by 1H NMR method
[18] = Drug aggregation in deuterated phosphate buffer assessed as diffusion coefficient at 100 uM in presence of 1.5 uM bovine serum albumin by DOSY NMR method; assay type: physicochemical; summary of the method: as §3
[19] = target: T1, NAD-dependent protein deacetylase sirtuin-1 (Homo sapiens); experiment: Activation of 8 nM N-terminal His6-tagged recombinant human SIRT1 expressed in Escherichia coli at 100 uM using RHKK(Ac)W-NH2 as substrate in presence of 0.01% TX-100 by UV detection-based HPLC method relative to control; summary of the method: as §2
[20] = target: T1, NAD-dependent protein deacetylase sirtuin-1 (Homo sapiens); experiment: Inhibition of 25 nM N-terminal His6-tagged recombinant human SIRT1 expressed in Escherichia coli at 100 uM using RHKK(Ac)W-NH2 as substrate after 1 hr by UV detection-based HPLC method relative to control; summary of the method: as §1

With `CC(C)=CCC[C@]1(C)[C@@H](CC=C(C)C)C[C@@]2(CC=C(C)C)C(=O)[C@]1(C(=O)C(C)C)C(=O)C(CC=C(C)C)=C2OCC(=O)O` the Activity [1] was “Active”, the inhibition [2] was “Active” and the Activity [3] was “Active”.
With `CC1=CCC(C(=O)/N=C2\CC=C(S(=O)(=O)O)c3cc(S(=O)(=O)O)cc(S(=O)(=O)O)c32)=C/C1=N/C(=O)C1=CC=C/C(=N\C(=O)/N=C2\C=CC=C(C(=O)/N=C3/CC(C(=O)/N=C4\CC=C(S(=O)(=O)O)c5cc(S(=O)(=O)O)cc(S(=O)(=O)O)c54)=CC=C3C)C2)C1` the inhibition [4] was “Active”, the inhibition [5] was “Active” and the inhibition [6] was “Active”.
With `CC(C)=CCC/C(C)=C/C[C@@H]1C[C@]2(CC=C(C)C)C(=O)[C@@](CC=C(C)C)(C(=O)C(C(=O)c3ccc(O)c(O)c3)=C2O)[C@@]1(C)CCC=C(C)C` [OBLONGIFOLIN C] the IC50 [7] was 9 µM and the IC50 [8] was 22 µM.
With `CC(C)=CCC[C@]1(C)[C@@H](CC=C(C)C)C[C@]2(CC=C(C)C)C(=O)[C@@]1(CC=C(C)C)C(=O)C(C(=O)c1ccc(O)c(O)c1)=C2O` [GUTTIFERONE A] the fold change (FC) [1] was 2, the Activity [9] was 1% and the inhibition [2] was “Active”. The D [10] was 1.808 ×10⁻¹⁰ m2/s, the Activity [11] was “Active” and the D [12] was 2.706 ×10⁻¹⁰ m2/s. For the same compound, the Activity [13] was “Active”, the D [14] was 2.298 ×10⁻¹⁰ m2/s and the D [15] was 2.246 ×10⁻¹⁰ m2/s. For the same compound, the Activity [16] was “Active”, the fold change (FC) [3] was 2 and the Activity [17] was “Active”. The D [18] was 1.61 ×10⁻¹⁰ m2/s, the Activity [19] was 158% and the inhibition [20] was 90%.
With `CC(C)=CCC[C@]1(C)[C@@H](CC=C(C)C)C[C@]2(CC=C(C)C)C(=O)C(CC=C(C)C)=C(O)[C@@]1(C(=O)C(C)C)C2=O` the inhibition [2] was “Active” and the Activity [3] was “Active”.
